Screens as filed in PubChem.
Rows were chosen to be rich in hits. Some 4.6% of all compounds tested hit in one or more screens of this group.
OX1R antag-1 = antagonists of human orexin 1 receptor; hit rate 0.43% among 330,000; AID 434989; CHO/OX1R cells, Fluo-8 calcium fluorescence, orexin A; inhibition, % at 5 µM;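 active means inhibition above its plate's threshold, mean inhibition of all tested compounds on the plate plus 3 SD, cut at about 37% in these data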;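 further: 0% = orexin A challenge wells and 100% = SB-334867-A antagonist wells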
GPR7 antag = human neuropeptides B/W receptor 1 antagonism; P48145; GPR7-expressing cells, fluorescence antagonist assay; inhibition, % at 4.4 µM; hit rate 1.1% among 290,000; in the data active means inhibition above about 16%, passing the limit was not always enough;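 further: cells stimulated with the agonist NPW; 0% = agonist with vehicle and 100% = vehicle without agonist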
Target sequence (P48145 whole entry, looked up): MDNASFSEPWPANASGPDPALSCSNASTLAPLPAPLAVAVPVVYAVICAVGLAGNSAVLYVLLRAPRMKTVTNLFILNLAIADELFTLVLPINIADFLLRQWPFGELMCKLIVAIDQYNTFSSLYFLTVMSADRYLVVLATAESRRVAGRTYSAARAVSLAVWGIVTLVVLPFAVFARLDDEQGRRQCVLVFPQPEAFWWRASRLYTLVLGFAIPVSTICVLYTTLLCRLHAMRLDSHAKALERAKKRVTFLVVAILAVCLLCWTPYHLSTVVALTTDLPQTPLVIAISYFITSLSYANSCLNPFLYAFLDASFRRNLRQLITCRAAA
CHO parental Ca = counter-screen: ATP calcium response change in parental CHO cells. parental CHO-K1, ATP-induced calcium, Fluo-8 fluorescence. inhibition, % at 5.6 µM. hit rate 0.63% among 330,000. AID 463079;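 active means inhibition above that plate's mean sample inhibition plus 3 SD, cut at about 26% in these data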;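 further: 0% = ATP-challenged DMSO wells and 100% = DMSO wells without ATP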
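Test system: parental CHO cells; detection: calcium-sensitive Fluo-8 fluorescence; evaluation: percent inhibition of calcium signal; also added: ATP as calcium-mobilizing challenge; repeats: one well per compound; control set: ATP-challenged DMSO wells low, unchallenged DMSO wells high; compound: single nominal dose of 5.6 µM per compound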
OX1R antag-2 = OX1R (human) antagonism; O43613; OX1R-expressing cells, FRET antagonist read-out; inhibition, % at 6.6 µM; hit rate 1.8% among 330,000; in the data active means inhibition mostly above about 38%, no sharp cut-off; inactive means mostly below about 40%;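 further: 0% = agonist challenge alone and 100% = reference antagonist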
TAAR1 antag = antagonists of human TAAR1; Q96RJ0; CHO RD-HGA16 TAAR1, Fluo-8 calcium fluorescence, antagonist; inhibition, % at 3 µM; hit rate 1.5% among 360,000; AID 624466;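 active means inhibition above a per-plate cutoff, the mean inhibition of test compounds on that plate plus 3 SD, cut at about 49% in these data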;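 further: 0% = DMSO plus EC80 beta-PEA response and 100% = DMSO alone without agonist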
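Assay system: RD-HGA16 CHO cells with stable hTAAR1 and Gα16 / Reagent: EC80 β-phenethylamine stimulus / Doses: 3 µM, single point / Timing: dye loading 75 min at 37 °C, then 30 min room temperature / Measured by: Fluo-8 intracellular calcium dye fluorescence, real-time kinetic reads / Controls: vehicle wells and EC80 agonist wells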
TAAR1 ag = agonists of human TAAR1; Q96RJ0; CHO RD-HGA16 TAAR1, Fluo-8 calcium fluorescence; vehicle wells 0%, saturating PEA agonist 100%; activation, % at 3 µM; hit rate 0.99% among 360,000; AID 624467;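 active means activation above the mean activation of all test compounds in the run plus 3 SD, cut at about 38% in these data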
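Test system: RD-HGA16 (CHO) cells co-expressing Gα16 and hTAAR1 | Doses: Single dose, 3 µM | Schedule: 17-24 h seeding, 75 min 37 °C dye, 30 min RT | Evaluation: % activation from peak over basal fluorescence ratio, DMSO-to-PEA scaled | Technique: Kinetic Fluo-8 calcium fluorescence | Benchmarks: Low control DMSO, high control PEA (EC100)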
Starred values were filed as active, the others as inactive; . = no result given.

SMILES	OX1R antag-1	GPR7 antag	CHO parental Ca	OX1R antag-2	TAAR1 antag	TAAR1 ag
O=C(CN1CCN(Cc2cccc3ccccc23)CC1)NCCc1ccccc1	-46	1	-18	10	-20	15
CCNC(=O)C1(C)CCCN(C(=O)c2nc(C)oc2C)C1 (stereo not drawn)	.	.	.	.	-7	2
CC(=O)Nc1ccc(-c2cc3ccccc3o2)cc1	16	20*	7	24	33	2
Cc1cc(C)n2c(NC3CCCCC3)c(-c3ccccn3)nc2n1	.	.	.	.	-8	0
Cc1ccc(/C=C/c2ccc(N(C)C)cc2)[n+](C)c1	-8	0	15	39*	11	1
CC(NC(=O)COC(=O)c1c[nH]c2ccccc12)c1ccccc1 (stereo not drawn)	32	.	-9	43*	7	4
Cc1nc2ccccc2n1Cc1ccc(Cl)cc1	4	16	31*	43	-2	2
CC(C)n1c(=NC(=O)c2ccco2)c(C#N)cc2c(=O)n3ccccc3cc21	-24	-4	-10	54*	-9	5
CC(C)CNc1c(N)c(=O)oc2ccccc12	-11	-1	-19	2	0	4
O=C(NCc1cc(C(F)(F)F)ccc1Cl)c1cccc2c1C(=O)c1ccc(N3CCC(N4CCCCC4)CC3)cc1S2(=O)=O	.	.	.	.	59*	16
C/C(=N/NS(=O)(=O)c1ccc(F)cc1)c1ccc(NC(=O)c2ccc(C)o2)cc1	-22	3	-3	11	22	8
O=C1C2C3C=CC(CC3)C2C(=O)N1c1ccccc1F (stereo not drawn)	-16	5	-4	4	-10	12
CC1(c2nnnn2-c2ccc3c(c2)OCCO3)CCC(=O)N1CCc1ccc(O)cc1 (stereo not drawn)	.	.	.	.	-11	0
O=S(=O)(c1cccc(COc2ccc(Cl)cc2Cl)c1)N1CCOCC1	-26	12	-17	8	4	0
COc1ccccc1CN(Cc1cc2cc(C)ccc2[nH]c1=O)Cc1nnnn1Cc1ccco1	4	-6	-21	72*	31	15
C/C(=N\NC(=O)c1nnn(-c2nonc2N)c1CN(C)c1ccccc1)c1ccccc1O	23	-11	4	55*	16	0
Clc1ccc(CN2C3=NCCCN3c3ccccc32)cc1	-29	4	-21	3	-5	5
CCN(Cc1ccccc1)S(=O)(=O)c1cc(C(=O)OC)n(C)c1	-1	-5	-6	15	17	0
CC(=O)Oc1ccc(Nc2ccccc2)cc1	-8	3	-1	50*	-17	10
COc1cc(/C=C2\SC(=S)N(Nc3ncc(C(F)(F)F)cc3Cl)C2=O)ccc1O	49*	11	40*	7	66*	52*
O=C(CCCN1C(=O)S/C(=C\c2ccccc2)C1=O)NNC(=O)c1ccccc1O	1	0	7	56*	8	7
O=C(CSCCNS(=O)(=O)c1ccccc1)Nc1ccccc1	-6	-6	-6	11	-17	1
COc1ccc(/C=N/Nc2cc(C)nc3ccccc23)cc1	-17	7	-4	11	-25	15
Cc1ccc([C@@H]2CC=C(C(=O)O)[C@H](c3ccc(Br)cc3)N2S(=O)(=O)c2ccc(C)cc2)cc1	3	.	-12	39*	15	4
O=C(CSCC(=O)N1CCCCC1)Nc1nc(-c2ccc(Cl)s2)cs1	-13	4	30*	20	54*	1
SMILES	OX1R antag-1	GPR7 antag	CHO parental Ca	OX1R antag-2	TAAR1 antag	TAAR1 ag
O=C(NC(=S)NNC(=O)c1ccccc1O)c1ccc([N+](=O)[O-])cc1	-15	-8	-1	17	21	44*
CC(=O)Nc1cc2nn(-c3ccccc3)nc2cc1C	-9	1	-5	1	-9	0
O=C(Nc1nc2c(s1)CCCC2=O)c1cnccn1	-11	-13	2	49*	11	4
CN(CCc1ccccn1)C(=S)Nc1ccc(Cl)c(Cl)c1	-28	-2	-29	24	0	31
CC1(CC(=O)NNC(=O)Nc2ccccc2)OCCCO1	-7	-8	-16	25	4	2
CC[N+](CC)(CC)CCCCOc1ccc2c(c1)C(=O)c1cc(OCCCC[N+](CC)(CC)CC)ccc1-2	-6	-14	-7	57*	-13	0
Nc1cc(OC(=O)c2cccs2)nn1S(=O)(=O)c1ccc(F)cc1	-25	-9	-13	13	-2	41*
NS(=O)(=O)c1ccc(N/N=C/c2ccccn2)c([N+](=O)[O-])c1	-12	-11	-3	46*	10	0
CN1CCn2cnc(C(=O)N[C@@H](Cc3ccccc3)C(=O)OC(C)(C)C)c2C1=O	.	.	.	.	-10	1
CC(=O)Nc1cccc(NC(=O)Cc2nc(-c3ccccc3)sc2-c2ccc(C)cc2)c1	13	16	-2	68*	3	-1
Cc1cc2ccccc2n2c(SCC(=O)N3CCc4ccccc4C3)nnc12	26	-12	-26	73*	8	9
NC(=O)c1ccc2c(c1)S(=O)(=O)c1ccccc1C2=O	-15	3	-13	65*	2	2
O=C(CSc1nc(COc2ccccc2)nc2ccccc12)NC1CCCC1	-15	-5	-25	31	19	3
C=CCN=C1NC(c2cccc(Cl)c2)C(C(=O)OC)=C(C)N1Cc1ccc(C(F)(F)F)cc1 (stereo not drawn)	.	.	.	.	45	28
O=C1c2cc(Cl)ccc2OC2(CCNCC2)C12CC(c1ccccc1)=NO2 (stereo not drawn)	-2	.	3	32	39	43*
CCOc1ccc(CCNC(=O)CS(=O)Cc2nc(-c3ccc(OC)cc3)oc2C)cc1OCC (stereo not drawn)	3	-17	-24	50*	-1	-1
COc1ccc2ccccc2c1/C=N/NC(=O)c1cccc(Br)c1	-9	-5	-27	47	-14	3
O=C(Nc1ccccc1N1CCN(C(=O)c2ccc(Cl)cc2)CC1)c1cccc([N+](=O)[O-])c1	-9	5	-14	20	51*	7
O=C(COC(=O)c1ccc([N+](=O)[O-])o1)NCCc1ccccc1	6	.	-5	32*	-7	17
COc1ccccc1NCC(O)COc1ccc(C(C)(C)C)cc1 (stereo not drawn)	-28	-13	-2	-1	17	-2
Cc1nnsc1SCCNC(=O)Nc1ccc(Cl)cc1	36*	-8	40*	19	25	14
CCCC1=NN(C(=O)C(=O)Nc2ccc(Br)cc2)C(O)(C(F)(F)F)C1 (stereo not drawn)	-12	-9	-3	50*	10	8
CCN(C1CCCCC1)S(=O)(=O)c1ccc(S(=O)(=O)NCCc2ccncc2)cc1	-26	-2	-17	16	22	10
